Measurements reported in ChEMBL document CHEMBL5247675, “Antimicrobial Peptides Incorporating Halogenated Marine-Derived Amino Acid Substituents” (ACS Med Chem Lett, 2023).
Non-standard residues stand in square brackets, D forms with d. Residues, ends and D or L forms follow the SMILES beside them. *: point of attachment. Bip = N[C@@H](Cc1ccc(-c2ccccc2)cc1)C(=O)O; Lys(Me3) = C[N+](C)(C)CCCC[C@H](N)C(=O)O; NHPhenethyl = c1ccc(CCN*)cc1

Key:
[1] = system: Escherichia coli; assay: Antimicrobial activity against Escherichia coli ATCC 25922 assessed as reduction in microbial growth incubated for 18 hrs by CLSI protocol based two fold serial dilution method; assay type: functional
[2] = system: Staphylococcus aureus; assay: Antimicrobial activity against Staphylococcus aureus ATCC 29213 assessed as reduction in microbial growth incubated for 18 hrs by CLSI protocol based two fold serial dilution method; assay type: functional
[3] = system: Candida albicans; assay: Antimicrobial activity against Candida albicans SC5314 assessed as reduction in microbial growth incubated for 48 hrs by CLSI protocol based broth microdilution method; assay type: functional
[4] = system: Cyberlindnera jadinii; assay: Antimicrobial activity against clinical isolate Candida utilis SVB-Y1 assessed as reduction in microbial growth incubated for 48 hrs by CLSI protocol based broth microdilution method; assay type: functional; details: Williopsis jadinii
In short: (§1)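 Clinical isolates of the fungi were subcultured from Auckland City Hospital. MICs were determined following Clinical and Laboratory Standards Institute recommended protocols.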

[5] = system: Aspergillus fumigatus; assay: Antimicrobial activity against clinical isolate Aspergillus fumigatus SVB-F136 assessed as reduction in microbial growth incubated for 48 hrs by CLSI protocol based broth microdilution method; assay type: functional; in short: as §1
[6] = Hemolytic activity in human RBC assessed as hemolysis rate at 100 uM incubated for 45 mins by spectrophotometric assay relative to control; assay type: toxicity, cell-based, Erythrocyte; details: human red blood cells, read-out: Activity
In short: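 Isolated, washed human erythrocytes were exposed to each compound at a single concentration of 100 μM. Percent hemolysis was recorded as a relative measure between compounds.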

[7] = Cytotoxicity against human HeLa cells assessed as reduction in cell viability incubated for 24 hrs by PrestoBlue assay; assay type: toxicity, cell-based
In short: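 HeLa (human epithelial) cells were exposed to serial peptide dilutions from 1.4 to 87.5 μM for 24 h at 37 °C. Viability was read by PrestoBlue, and IC50 was taken from dose–response curves. There were two independent experiments, each in triplicate, reported as mean ± SD.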

[8] = Hemolytic activity in human RBC assessed as hemolysis rate incubated for 45 mins by spectrophotometric assay; assay type: toxicity, cell-based, Erythrocyte; details: human red blood cells

MIC [1] [µM]	MIC [2] [µM]	MIC [3] [µM]	MIC [4] [µM]	MIC [5] [µM]	Compound	hemolysis at 0.75 h, 100 µM [6] [%]	IC50 at 24 h [7] [µM]	EC50 at 45 min [8] [µM]
> 64	64	8	8	64	COc1c(Br)cc(CCNC(=O)[C@H](CCCNC(=N)N)NC(=O)[C@H](Cc2c[nH]c3ccccc23)NC(=O)[C@@H](N)CCCNC(=N)N)cc1Br	0.35		
> 64	> 64	> 64	> 64	> 64	N=C(N)NCCC[C@H](NC(=O)[C@H](Cc1ccccc1)NC(=O)[C@@H](N)CCCNC(=N)N)C(=O)NCCc1ccccc1 (H-Arg-Phe-Arg-NHPhenethyl)	0.33		
16	8	4	4	16	COc1c(Br)cc(-c2ccc(C[C@H](NC(=O)[C@@H](N)CCCNC(=N)N)C(=O)N[C@@H](CCCNC(=N)N)C(=O)NCCc3ccccc3)cc2)cc1Br	1.38	> 87.5	
8	4	4	4	16	COc1c(Br)cc(CCNC(=O)[C@H](CCCNC(=N)N)NC(=O)[C@H](Cc2ccc(-c3cc(Br)c(OC)c(Br)c3)cc2)NC(=O)[C@@H](N)CCCNC(=N)N)cc1Br	1.62	> 87.5	
> 64	32	2	2	> 64	COc1ccc(-c2ccc(C[C@H](NC(=O)[C@@H](N)CCCNC(=N)N)C(=O)N[C@@H](CCCNC(=N)N)C(=O)NCCc3ccccc3)cc2)cc1	0.4	> 87.5	
> 64	> 64	> 64	64	> 64	C[N+](C)(C)CCCC[C@H](NC(=O)[C@H](Cc1ccc(-c2ccccc2)cc1)NC(=O)[C@@H](N)CCCC[N+](C)(C)C)C(=O)NCCc1ccccc1 (H-[Lys(Me3)]-[Bip]-[Lys(Me3)]-NHPhenethyl)			
> 64	> 64	> 64	> 64	> 64	C[N+](C)(C)CCCCC[C@H](N)C(=O)N[C@@H](Cc1ccc(-c2ccccc2)cc1)C(=O)N[C@@H](CCCNC(=N)N)C(=O)NCCc1ccccc1			
16	4				CC1(C)S[C@@H]2[C@H](NC(=O)[C@H](N)c3ccc(O)cc3)C(=O)N2[C@H]1C(=O)O [AMOXICILLIN]			
> 64	> 64	> 64	64	≥ 64	N=C(N)NCCC[C@H](NC(=O)[C@H](Cc1ccc(-c2cc(Br)c(O)c(Br)c2)cc1)NC(=O)[C@@H](N)CCCNC(=N)N)C(=O)NCCc1cc(Br)c(O)c(Br)c1			
16	8	2	2	16	COc1c(Br)cc(CCNC(=O)[C@H](CCCNC(=N)N)NC(=O)[C@H](Cc2c[nH]c3cc(Br)ccc23)NC(=O)[C@@H](N)CCCNC(=N)N)cc1Br	1.19	> 87.5	
> 64	> 64	> 64	> 64	> 64	C[N+](C)(C)CCCC[C@H](NC(=O)[C@H](Cc1ccc(-c2ccccc2)cc1)NC(=O)[C@@H](N)CCCNC(=N)N)C(=O)NCCc1ccccc1 (H-Arg-[Bip]-[Lys(Me3)]-NHPhenethyl)			
> 64	> 64	> 64	> 64	> 64	COc1c(Br)cc(C[C@H](NC(=O)CCCCC[N+](C)(C)C)C(=O)N[C@@H](CCCNC(=N)N)C(=O)NCCc2ccccc2)cc1Br			
> 64	> 64	> 64	> 64	> 64	C[N+](C)(C)CCCC[C@H](N)C(=O)N[C@@H](Cc1ccc(-c2ccccc2)cc1)C(=O)N[C@@H](CCCNC(=N)N)C(=O)NCCc1ccccc1 (H-[Lys(Me3)]-[Bip]-Arg-NHPhenethyl)			
> 64	64	> 64	32	> 64	COc1c(Br)cc(CCNC(=O)[C@H](CCCCN)NC(=O)[C@H](Cc2cc(Br)c(OC)c(Br)c2)NC(=O)[C@@H](N)CCCCN)cc1Br			
> 64	> 64	16	8	64	COc1c(Br)cc(C[C@H](NC(=O)[C@@H](N)CCCNC(=N)N)C(=O)N[C@@H](CCCNC(=N)N)C(=O)NCCc2ccccc2)cc1Br	0.34		
0.0625	> 64				POLYMYXIN B			
2	2	4	2	8	CC(C)(C)c1cc(C(C)(C)C)c2[nH]c(C(C)(C)C)c(C[C@H](NC(=O)[C@@H](N)CCCNC(=N)N)C(=O)N[C@@H](CCCNC(=N)N)C(=O)NCCc3ccccc3)c2c1 [LTX-109]	4.23	46.6	222
> 64	> 64	> 64	> 64	> 64	COc1c(Br)cc(C[C@H](NC(=O)[C@@H](N)CCCNC(=N)N)C(=O)N[C@@H](CCCNC(=N)N)C(=O)NCCc2c[nH]c3cc(Br)ccc23)cc1Br			
> 64	> 64	32	4	> 64	COc1ccc(CCNC(=O)[C@H](CCCNC(=N)N)NC(=O)[C@H](Cc2ccc(-c3ccc(OC)c(Br)c3)cc2)NC(=O)[C@@H](N)CCCNC(=N)N)cc1Br	0.29		

Compound	MIC [1] [µM]	MIC [2] [µM]	MIC [3] [µM]	MIC [4] [µM]	MIC [5] [µM]	hemolysis at 0.75 h, 100 µM [6] [%]	IC50 at 24 h [7] [µM]	EC50 at 45 min [8] [µM]
N=C(N)NCCC[C@H](NC(=O)[C@@H](Cc1c[nH]c2cc(Br)ccc12)NC(=O)[C@@H](N)CCCNC(=N)N)C(=O)NCCc1ccccc1	> 64	> 64	> 64	16	> 64	0.27		
N=C(N)NCCC[C@H](NC(=O)[C@H](Cc1c[nH]c2cc(Br)ccc12)NC(=O)[C@@H](N)CCCNC(=N)N)C(=O)NCCc1ccccc1	> 64	> 64	16	8	> 64	0.29	> 87.5	
C[C@@H]1[C@H](O)[C@@H](C)/C=C/C=C/C=C/C=C/C=C/C=C/C=C/[C@H](O[C@@H]2O[C@H](C)[C@@H](O)[C@H](N)[C@@H]2O)C[C@@H]2O[C@](O)(C[C@@H](O)C[C@@H](O)[C@H](O)CC[C@@H](O)C[C@@H](O)CC(=O)O[C@H]1C)C[C@H](O)[C@H]2C(=O)O [AMPHOTERICIN B]			1	2	4			
